Consider 16 molecules from ChEMBL document CHEMBL4699414, “Hit-to-lead optimization of novel benzimidazole phenylacetamides as broad spectrum trypanosomacides” (RSC Med Chem, 2020).

The nature of data set [1]: Cytotoxicity against human HEK293 cells assessed as reduction in cell viability measured after 48 hrs by resazurin assay. The format is cell-based. The method, boiled down:
(§1)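 HEK293 cells from ATCC; Alamar Blue viability read-out run per earlier method.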
On the technique in general: The colour change of resazurin is a common sign of viable cells or microbes.

Data set [2] concerns Trypanosoma cruzi. The experiment in a line: Antitrypanosomal activity against Trypanosoma cruzi infected in rat H9c2 infected with trypomastigotes from parasite-infected monkey LLC-MK2 cells measured after 72 hrs by DRAQ5 DNA dye based microscopic imaging analysis. Format: functional, organism-based. The following applies: H9c2, 72 h.
A short description of data set [3]: Cytotoxicity against rat H9c2 cells assessed as reduction in cell viability. The format is cell-based.
Data set [4] is described as follows: Cytotoxicity against human HepG2 cells assessed as reduction in cell viability measured after 48 hrs by CellTiter-Glo assay. The format is cell-based. The essentials: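 HepG2 human hepatoma cells from GSK Biological Reagents and Assay Development (Stevenage, UK); viability read-out per earlier method.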
In general terms: Cellular ATP, detected with luciferase, serves as a proxy for viable cell number.

A short description of data set [5]: Lipophilicity, logP of the compound. The format is physicochemical. The following applies: octanol/water.
Data set [6] deals with Trypanosoma brucei brucei. Kind of data set: Antitrypanosomal activity against Trypanosoma brucei brucei Lister 427 assessed as parasite growth inhibition measured after 48 hrs by alamar blue assay. The following applies: Lister 427, 48 h.
Data set [7] concerns Trypanosoma cruzi. The experiment in a line: Antitrypanosomal activity against recombinant Trypanosoma cruzi intracellular amastigotes expressing beta-galactosidase infected in mouse NIH/3T3 cells assessed as parasite growth inhibition incubated for 4 days by resorufin-beta-D-galactopiranoside substrate based fluorescence assay. The format is functional, organism-based. The following applies: NIH3T3, 96 h.

Data set [8] is described as follows: Selectivity index, ratio of CC50 for mouse NIH/3T3 cells to IC50 for recombinant Trypanosoma cruzi intracellular amastigotes expressing beta-galactosidase infected in mouse NIH/3T3 cells assessed as parasite growth inhibition incubated for 4 days by resorufin-beta-D-galactopiranoside substrate based fluorescence assay. The following applies: time 4 day, read-out: Ratio CC50/IC50. The format is toxicity, cell-based.

The nature of data set [9]: Selectivity index, ratio of CC50 for rat H9c2 cells assessed as reduction in cell viability to IC50 for Trypanosoma cruzi infected in rat H9c2 infected with trypomastigotes from parasite-infected monkey LLC-MK2 cells measured after 72 hrs by DRAQ5 DNA dye based microscopic imaging analysis. The format is toxicity. The following applies: read-out: Ratio CC50/IC50.
Data set [10] can be described thus: Selectivity index, ratio of CC50 for human HEK293 cells assessed as reduction in cell viability measured after 48 hrs by resazurin assay to IC50 for Trypanosoma brucei brucei Lister 427 […] assessed as parasite growth inhibition measured after 48 hrs by alamar blue assay. The format is toxicity, cell-based. The following applies: read-out: Ratio CC50/IC50.

For a further data set, the system named is HEK293. The experiment in a line: Cytotoxicity against human HEK293 cells assessed as reduction in cell viability measured after 48 hrs by resazurin assay relative to control. Format: cell-based. The following applies: hek293, 48 h. The essentials: as §1

`CCCn1c(NC(=O)c2ccccc2)nc2ccccc21`: the CC50 – broadly, the concentration at which the toxic effect on the cells reaches its halfway point – at 48 h was above 83 µM in data set [1] and 25 µM in data set [4]. The half-inhibitory concentration (IC50) (as a rule, the point on the concentration scale where inhibition reaches its midpoint) in the data set with Trypanosoma cruzi [2] stood at 5 µM; in data set [6], 3.8 µM. Further, the CC50 in data set [3] was above 50 µM. In [5], the logP (in general, a log measure of how a compound divides between an organic and an aqueous phase) came out at 4.1.
Take `CCCn1c(NC(=O)Cc2ccc(Cl)cc2)nc2ccccc21`: the cytotoxic concentration (CC50) at 48 h was above 83 µM in data set [1] and above 50 µM in data set [4]. In addition, in the data set on Trypanosoma cruzi [7], the half-inhibitory concentration (IC50) was found to be 0.63 µM. Further, the CC50 in [3] is above 50 µM. In data set [5], the logP stood at 4.7. In addition, the selectivity ratio at 96 h in [8] is 79. In data set [9], the selectivity ratio at 72 h turned out to be 40. For the same molecule, the selectivity ratio at 48 h in data set [10] came out at 50.
In the case of `CCCn1c(NC(=O)Cc2ccc(Cl)cc2)nc2ccc(Br)cc21`, the CC50 at 48 h was above 83 µM in data set [1] and above 50 µM in data set [4]. Besides, the IC50 in the data set on Trypanosoma cruzi [2] was 0.4 µM; in data set [6], 1.5 µM. For the same molecule, the CC50 in [3] was 13 µM. Moreover, the lipophilicity (logP) in [5] is 5.5.
Take `CCCn1c(NC(=O)CCc2ccccc2)nc2ccccc21`: the half-maximal cytotoxic concentration (CC50) at 48 h is 14 µM in [1] and above 50 µM in [4]. For the same molecule, the IC50 with Trypanosoma cruzi [2] is 5 µM; in data set [6] it was 3.5 µM. Further, in data set [3], the CC50 is above 50 µM. The molecule also yielded a log partition coefficient (logP) in [5] of 4.6.
Take `CCCn1c(NC(=O)Cc2ccc(Cl)cc2)nc2c(Br)cccc21`: the IC50 was found to be 10 µM in the data set on Trypanosoma cruzi [2] and 19 µM in data set [6]. The CC50 in [3] is above 50 µM. For the same molecule, the CC50 at 48 h in data set [4] is above 50 µM. This molecule displayed a lipophilicity (logP) in data set [5] of 5.5. Also, in the data set with HEK293, the Activity was found to be 54 µM.
Turning to `CCCn1c(NC(=O)Cc2ccc(Cl)cc2)nc2cc(Cl)ccc21`, the IC50 in the data set on Trypanosoma cruzi [2] was found to be 0.5 µM; in data set [6] it was 4.4 µM. Besides, the CC50 in [3] was 7.94 µM. The CC50 at 48 h in data set [4] is above 50 µM. In addition, in data set [5], the logP is 5.3. Besides, the Activity in the data set with HEK293 is 84 µM.
Turning to `C=CCc1c(NC(=O)Cc2ccc(Cl)cc2)ncc2ccccc12`, the results for the 50% cytotoxic concentration (CC50) at 48 h in data set [1] and in data set [4] were above 83 µM and above 50 µM, respectively. Moreover, the results for the half-inhibitory concentration (IC50) (with Trypanosoma cruzi [2]; in [6]) were 20 µM and above 83 µM, respectively. The half-maximal cytotoxic concentration (CC50) in data set [3] is above 50 µM. Moreover, the logP in data set [5] was found to be 5.1.
As for `CCCn1c(NC(=O)Cc2ccc(Cl)cc2)nc2ccc(F)cc21`, the results for the cytotoxic concentration (CC50) at 48 h in data set [1] and in [4] were 14 µM and above 50 µM, respectively. The 50% inhibitory concentration (IC50) stood at 1.3 µM with Trypanosoma cruzi [2] and 0.9 µM in data set [6]. The CC50 in [3] was 25 µM. In addition, in data set [5], the lipophilicity (logP) was 4.9.
Regarding `CCCCCn1c(NC(=O)Cc2ccc(Cl)cc2)nc2ccccc21`, the CC50 at 48 h in data set [1] was above 83 µM; in data set [4] it was above 50 µM. Also, the IC50 stood at 1 µM in the data set with Trypanosoma cruzi [2] and 3.7 µM in data set [6]. Moreover, in data set [3], the half-maximal cytotoxic concentration (CC50) is above 50 µM. The molecule also displayed a logP in data set [5] of 5.6.
For `CCCn1c(NC(=O)Cc2ccc(Cl)cc2)nc2ccc(Cl)cc21`, the CC50 at 48 h in [1] was above 83 µM; in [4], above 50 µM. The IC50 with Trypanosoma cruzi [2] was found to be 0.5 µM; in [6] it was 2.4 µM. Besides, the cytotoxic concentration (CC50) in [3] was found to be 6.3 µM. The same molecule gave a logP in data set [5] of 5.3.
Consider `CCCn1c(NC(=O)Cc2ccc(Cl)cc2)nc2c(OC)cccc21`, for which the CC50 at 48 h in [1] was above 83 µM; in [4] it was above 50 µM. The 50% inhibitory concentration (IC50) is 3.2 µM with Trypanosoma cruzi [2] and above 83 µM in data set [6]. The CC50 in data set [3] was above 50 µM. Also, the log partition coefficient (logP) in data set [5] turned out to be 4.6.
`CCCn1c(NC(=O)Cc2ccc(Cl)cc2)nc2cccc(C)c21`: the cytotoxic concentration (CC50) at 48 h was above 83 µM in data set [1] and above 50 µM in data set [4]. The IC50 with Trypanosoma cruzi [2] came to 1.3 µM; in data set [6] it was 9.4 µM. Also, in data set [3], the half-maximal cytotoxic concentration (CC50) is above 50 µM. Further, the lipophilicity (logP) in data set [5] worked out at 5.2.
As for `CCCn1c(C(=O)NCc2ccc(Cl)cc2)nc2ccccc21`, the half-maximal cytotoxic concentration (CC50) at 48 h in data set [1] was above 83 µM; in data set [4], above 50 µM. Moreover, the values for the 50% inhibitory concentration (IC50) (in the data set on Trypanosoma cruzi [2]; in data set [6]) were 10 µM and above 83 µM, respectively. The half-maximal cytotoxic concentration (CC50) in [3] was 16 µM. This molecule also had a logP in data set [5] of 4.1.
For `CCCn1c(NC(=O)Nc2ccc(Cl)cc2)nc2ccccc21`, the values for the CC50 at 48 h in data set [1] and in data set [4] were 5.2 µM and 40 µM, respectively. The results for the half-inhibitory concentration (IC50) (in the data set with Trypanosoma cruzi [2]; in data set [6]) were 2.5 µM and 5.4 µM, respectively. Further, in data set [3], the 50% cytotoxic concentration (CC50) is above 50 µM. For the same molecule, the logP in data set [5] amounted to 4.8.
Regarding `CCCn1c(NC(=O)/C=C/c2ccccc2)nc2ccccc21`, the CC50 at 48 h in data set [1] is above 83 µM; in data set [4], 40 µM. Also, the IC50 was determined as 1.3 µM with Trypanosoma cruzi [2] and 2.1 µM in data set [6]. For the same molecule, the cytotoxic concentration (CC50) in data set [3] came to 20 µM. The molecule also came in with a logP in data set [5] of 4.6.
In the case of `CCCn1c(NC(=O)CCCc2ccccc2)nc2ccccc21`, the half-maximal cytotoxic concentration (CC50) at 48 h in data set [1] was above 83 µM; in data set [4] it was above 50 µM. Moreover, the IC50 is 1.6 µM in the data set with Trypanosoma cruzi [2] and 2.4 µM in data set [6]. The CC50 in data set [3] turned out to be 16 µM. The same molecule gave a lipophilicity (logP) in data set [5] of 5.
